5-HT1A blocker: human 5-HT1a receptor antagonists, primary screen, cell-based, CHO, Ga15 NFAT-bla reporter | CHO 5-HT1a Ga15 NFAT-bla reporter, antagonist mode | 0.68% of 62,000 active | inhibition, % at 10 µM | 5-hydroxytryptamine receptor 1A (Homo sapiens), P08908;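 active = inhibition above the mean of all tested compounds plus 3 SD, cut at about 43% in these data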;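 note: receptor stimulated by 5-CT agonist at 100 nM near EC80; beta-lactamase reporter measured by ratiometric fluorescence of a cleavable substrate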
5HT1E antag: 5-HT1E receptor antagonists, primary screen, cell-based, HTS | inhibition, % at 6 µM | CHO 5-HT1E Ga15 NFAT-bla reporter, FRET, antagonist | 0.99% of 65,000 active | AID 571, 2007;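 active = inhibition above a set limit, the mean inhibition across every tested compound plus 3 SD, cut at about 29% in these data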;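 note: signal is the 460 over 535 nm emission ratio of beta-lactamase substrate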
S1P1 ag-PAM: S1P1 agonists and agonism potentiators, primary screen, cell-based, primary and confirmation screens, CRE-bla reporter; AID 449, 2006; 0.57% of 56,000 active; S1P1 CRE-bla cells, forskolin, beta-lactamase FRET, potentiator mode; S1P1 agonist co-added at EC20, 2 nM; 100% = saturating reference agonist, 0% = basal; activation, % at 9.5 µM;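 active = activation above a cutoff set at the mean activation of all tested compounds plus 3 SD, cut at about 54% in these data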;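 note: forskolin at 4 µM as EC80 and the EC20 agonist is SEW2871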
HTR1A agonist: human 5-HT1a receptor agonists, primary screen, cell-based, CHO, Ga15 NFAT-bla reporter; 5-hydroxytryptamine receptor 1A (Homo sapiens), P08908; CHO 5-HT1a Ga15 NFAT-bla reporter, FRET ratio; 0% basal, 100% maximal reference agonist; activation, % at 10 µM; 0.56% of 65,000 active;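 active = activation above the screen-wide mean activation plus 3 SD, cut at about 19% in these data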
HTR1E agonist: 5-HT1E receptor agonists, primary screen, cell-based, HTS. 5-hydroxytryptamine receptor 1E (Homo sapiens), P28566. CHO 5-HT1E Ga15 NFAT-bla reporter, FRET; 0% DMSO wells, 100% control agonist wells. activation, % at 6 µM. 0.69% of 65,000 active. AID 574, 2007;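 active = activation above a set limit, the screen-wide mean activation plus 3 SD, cut at about 8.5% in these data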
S1P3 ag: human S1P3 receptor agonists, primary screen, cell-based, primary and confirmation, NFAT-BLA reporter | Sphingosine 1-phosphate receptor 3 (Homo sapiens), Q99500 | 0.1% of 60,000 active | S1P3 NFAT-BLA reporter cells, agonism, FRET ratio; relative to 1 µM S1P, basal subtracted | activation, % at 4.5 µM;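 active = activation above the screen-wide mean plus 3 SD, cut at about 4.5% in these data, passing the limit was not always enough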
Target sequence (Q99500 whole entry, looked up): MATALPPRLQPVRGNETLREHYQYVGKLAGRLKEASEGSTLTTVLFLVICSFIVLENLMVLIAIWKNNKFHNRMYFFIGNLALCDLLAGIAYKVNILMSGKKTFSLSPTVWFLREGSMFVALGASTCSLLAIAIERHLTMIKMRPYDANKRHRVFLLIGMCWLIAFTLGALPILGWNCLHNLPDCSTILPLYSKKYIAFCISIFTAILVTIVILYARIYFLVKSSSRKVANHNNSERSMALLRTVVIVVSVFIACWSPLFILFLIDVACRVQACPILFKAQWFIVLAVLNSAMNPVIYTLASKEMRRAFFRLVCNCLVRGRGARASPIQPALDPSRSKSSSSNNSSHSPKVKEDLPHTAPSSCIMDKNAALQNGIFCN
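Benchmarks: high control 1 µM S1P / System: stable CHO line with human S1P3, Gα16, NFAT-BLA reporter / Dosing: single compound concentration, 4.5 µM final / Timing: 4 h compound at 37 °C, 2 h substrate at RT / Measured by: FRET β-lactamase substrate fluorescence, excitation 405 nm, 460/535 nm emission ratio, background-subtracted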
Each line names hits and unclear results; the compound was inactive in the other large screens. In the library only some 3% were active in any assay of this set; here they are far more common.

CCC(O)CNc1nc(-n2nc(C)cc2C)nc2sc3c(c12)CCCC3 (stereo unspecified)	none
COc1ccc(CN2CCN(c3cccc(C)c3C)CC2)cc1OC	HTR1A agonist 28.7, HTR1E agonist 24.0 (no result: S1P1 ag-PAM)
COC(=O)c1ccc(OCC2c3cc(OC)c(OC)cc3CCN2C(=O)c2ccco2)cc1 (stereo unspecified)	5HT1E antag 36 (no result: S1P1 ag-PAM, S1P3 ag)
COc1ccccc1N1CCN(Cc2ccco2)CC1	HTR1E agonist 9.2
Cc1cc(C)nc(N2CCN(c3nc(C)nc4c3oc3ccccc34)CC2)n1	none (no result: S1P1 ag-PAM, S1P3 ag)
N=c1c(C(=O)NCc2ccc(F)cc2)cc2c(=O)n3ccccc3nc2n1CC1CCCO1 (stereo unspecified)	HTR1A agonist 30.4, HTR1E agonist 9.1
CC(=O)C1=C(O)C(=O)N(CCN2CCOCC2)C1c1ccccc1 (stereo unspecified)	HTR1E agonist 9.3
Cn1nnc2cc(C(=O)N3CCC(c4ccccc4)C3)ccc21 (stereo unspecified)	none
COc1ccc(C2C=C(c3ccc(Cl)cc3)Nc3nc(NC(C)=O)nn32)cc1 (stereo unspecified)	none (no result: 5-HT1A blocker)
O=C(Nc1cccc(C(F)(F)F)c1)N1CCC(c2nc(-c3ccc(F)cc3)no2)CC1	S1P1 ag-PAM 58
Clc1ccc(OCc2nnc(SCc3nc4ccccc4[nH]3)n2Cc2ccco2)cc1	S1P1 ag-PAM 61.0
Cc1ccccc1OCCCN1CCCC1	none
CC(=O)NCc1cn2c(C)csc2n1	none
COc1ccccc1N1CCN(C(=O)C2c3ccccc3Oc3ccccc32)CC1	5-HT1A blocker 54.8, 5HT1E antag 42.3
O=C(NCC1CCCO1)c1ccc(S(=O)(=O)N2CCCCC2)cc1 (stereo unspecified)	none
O=C(NCCCn1ccnc1)c1ccco1	HTR1A agonist 20.1
CC(=O)c1cnc(Nc2nc(C)c3cccc(C)c3n2)nc1C	none
Nc1n[nH]c(-c2ccccc2)c1-c1ccccc1	none
COc1cc2c(cc1OC)-c1cc(NC3CCCCCCC3)nc(=O)n1CC2	5HT1E antag 52.0
OCCN(CCO)c1ncnc2c1sc1nc(N3CCOCC3)c3c(c12)CCCC3	5HT1E antag 30.7 (no result: 5-HT1A blocker)
CC(=O)N1CCc2cc(S(=O)(=O)NC(CC(C)C)C(=O)Nc3ccc4c(c3)OCCO4)ccc21 (stereo unspecified)	none
CCOc1nc(-c2ccccc2)ccc1-c1noc(-c2ccncc2)n1	none
CCCCC(CC)CNC(=O)c1cccs1 (stereo unspecified)	none (no result: S1P1 ag-PAM)
Cc1cnc(C(=O)Nc2ccccc2-c2ccc(C)o2)cn1	none (no result: S1P1 ag-PAM, S1P3 ag)
O=C(Nc1ccccc1)Nc1ccccn1	none (no result: S1P1 ag-PAM)
COc1cc2c(cc1OC)-c1cc(NC3CC3)nc(=O)n1CC2	none
COC(=O)c1ccc(-c2sc3nc(N4CCOCC4)c4c(c3c2N)CCCC4)o1	HTR1A agonist 25.5 (no result: 5-HT1A blocker)
O=C(NCC1COc2ccccc2O1)C1CCCN(S(=O)(=O)c2cnc[nH]2)C1 (stereo unspecified)	none
CC1=CCC2C(=O)N(c3ccc(C)c(Br)c3)C(=O)C2C1 (stereo unspecified)	HTR1E agonist 13
O=S1(=O)C=C(Sc2nnc(-c3ccccc3)o2)c2ccccc21	5-HT1A blocker 104.3, 5HT1E antag 106.5, S1P1 ag-PAM 107.0
O=C(C1CCCN(S(=O)(=O)c2ccc(Br)s2)C1)N1CCCCCC1 (stereo unspecified)	HTR1A agonist 37 (no result: S1P1 ag-PAM, S1P3 ag)
CSc1nn(CCc2ccncc2)c(=S)s1	none
O=C(CCN1C(=O)COc2ccccc21)NCc1cccs1	none
